Hits are enriched below; roughly 1.9% of the tested compounds scored in any of these assays.
CHRM5 PAM – human M5 muscarinic receptor positive allosteric modulators, primary screen, CHO-K1 cells, Fluo-8 calcium fluorescence. 360,000 tested, 0.3% active. AID 624038, 2012. CHO-K1 hM5, ACh EC20 PAM; 0% = ACh EC20, 100% = ACh EC100. Muscarinic acetylcholine receptor M5 (Homo sapiens), P08912. activation, % at 3 µM;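 active means activation above the run cutoff, the mean activation of all test compounds plus 3 SD, cut at about 18% in these data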
Target sequence (P08912 whole entry, looked up): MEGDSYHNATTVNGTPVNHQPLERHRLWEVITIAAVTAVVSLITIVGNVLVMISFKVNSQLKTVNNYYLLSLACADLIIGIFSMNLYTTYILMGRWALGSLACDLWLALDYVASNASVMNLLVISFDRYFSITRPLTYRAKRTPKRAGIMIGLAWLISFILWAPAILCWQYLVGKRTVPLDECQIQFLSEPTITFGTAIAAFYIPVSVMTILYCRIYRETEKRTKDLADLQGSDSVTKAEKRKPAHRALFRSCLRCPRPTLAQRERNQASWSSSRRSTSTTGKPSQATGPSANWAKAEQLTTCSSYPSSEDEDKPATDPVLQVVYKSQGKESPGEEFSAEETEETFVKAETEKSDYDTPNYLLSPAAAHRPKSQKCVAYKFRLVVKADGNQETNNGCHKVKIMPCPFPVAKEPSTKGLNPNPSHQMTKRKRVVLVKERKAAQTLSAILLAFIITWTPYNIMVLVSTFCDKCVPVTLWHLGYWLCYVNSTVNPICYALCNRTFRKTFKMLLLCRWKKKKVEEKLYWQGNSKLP
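Assay system: CHO-K1 hM5 cells. Also added: acetylcholine at EC20 concentration, added after compound. Dosing: 3 µM, single dose. Times: compound preincubation 140 s before EC20 acetylcholine addition. Signal: Fluo-8 calcium fluorescence. Measure: % activation relative to EC20 and EC100 ACh responses. Repeats: singlicate, one well per test compound.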
CHRM4 PAM – human M4 muscarinic receptor positive allosteric modulators, primary screen, CHO-K1 cells, Fluo-8 calcium fluorescence; 360,000 tested, 0.4% active; CHO-K1 hM4/Gqi5, ACh EC20; 0% = ACh EC20, 100% = maximal ACh; AID 624126, 2012; activation, % at 3 µM; Muscarinic acetylcholine receptor M4 (Homo sapiens), P08173;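 active means activation above its plate's cutoff, the mean activation of sample wells plus 3 SD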
CHRM5 agonist – human M5 muscarinic receptor agonists, primary screen, CHO-K1 cells, Fluo-8 calcium fluorescence; 360,000 tested, 0.19% active; Muscarinic acetylcholine receptor M5 (Homo sapiens), P08912; activation, % at 3 µM; CHO-K1 hM5 cells; 0% DMSO wells, 100% maximal acetylcholine response; AID 624037, 2012;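 active means activation above the run's mean over test compounds plus 3 SD, cut at about 23% in these data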;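 further: signal is peak over basal fluorescence ratio across the kinetic read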
CHRM4 antagonist – human M4 muscarinic receptor antagonists, primary screen, CHO cells, Fluo-8 calcium fluorescence | 360,000 tested, 0.73% active | inhibition, % at 3 µM | Muscarinic acetylcholine receptor M4 (Homo sapiens), P08173 | CHO-hM4 cells, ACh EC80;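 active means inhibition above its plate's cutoff, the mean inhibition of sample wells plus 3 SD, cut at about 27% in these data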;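 further: 0% = acetylcholine EC80 with DMSO and 100% = DMSO without agonist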
CHRM4 agonist – human M4 muscarinic receptor agonists, primary screen, CHO-K1 cells, Fluo-8 calcium fluorescence. CHO-K1 hM4/Gqi5; vehicle 0%, full acetylcholine response 100%. activation, % at 3 µM. 360,000 tested, 0.14% active. AID 624127, 2012;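 active means activation above the run mean over all test wells plus 3 SD, cut at about 32% in these data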;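 further: peak over basal fluorescence ratio per well then scaled between controls; 0% = DMSO wells and 100% = acetylcholine at EC100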
CHRM5 antagonist – human M5 muscarinic receptor antagonists, primary screen, CHO cells, Fluo-8 calcium fluorescence. CHO-hM5 cells, ACh EC80. inhibition, % at 3 µM. 360,000 tested, 0.59% active. AID 624040, 2012;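 active means inhibition above a per-plate cutoff, the mean of that plate's test compounds plus 3 SD, cut at about 27% in these data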;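 further: 0% = acetylcholine EC80 with DMSO and 100% = DMSO without agonist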
* hit, by the source's call.

Cc1ccccc1C(=O)NNC(=O)CCC(=O)Nc1cccc(Cl)c1C was read as CHRM5 PAM 19*, CHRM4 PAM 7, CHRM5 agonist -1, CHRM4 antagonist -4, CHRM4 agonist 0 and CHRM5 antagonist -7.
Screening CCCCCCCN1C(N(C)C)=NC[C@@H]1Cc1ccccc1 returned CHRM5 PAM -2, CHRM4 PAM -14, CHRM5 agonist -11, CHRM4 antagonist 32*, CHRM4 agonist 3 and CHRM5 antagonist 9.
Screening O=C(O)Cc1ccc2ccc3ccccc3c2c1 returned CHRM5 PAM 19*, CHRM4 PAM 6, CHRM5 agonist 3, CHRM4 antagonist -12, CHRM4 agonist 2 and CHRM5 antagonist -17.
O=C(COC(=O)/C=C/c1ccc(OC(F)F)cc1)NC1CCCCCCC1 was read as CHRM5 PAM 0, CHRM4 PAM -3, CHRM5 agonist -5, CHRM4 antagonist -4, CHRM4 agonist 1 and CHRM5 antagonist 2.
`Nn1c(SCc2cccc(Br)c2)nnc1-c1cccnc1` gave CHRM5 PAM 19*, CHRM4 PAM 11, CHRM5 agonist -6, CHRM4 antagonist -11, CHRM4 agonist 1 and CHRM5 antagonist -10.
Cc1ccc(-n2c(SCC(N)=O)nnc2-c2ccc(S(=O)(=O)N3CCCCC3)cc2)c(C)c1 was read as CHRM5 PAM -17, CHRM4 PAM -36, CHRM5 agonist -4, CHRM4 antagonist 99*, CHRM4 agonist 12 and CHRM5 antagonist 19.
`C=CCN=C1S/C(=C\N(C)C)C(=O)N1S(=O)(=O)c1ccc(C)cc1` gave CHRM5 PAM 0, CHRM4 PAM 5, CHRM5 agonist -2, CHRM4 antagonist -3, CHRM4 agonist 4 and CHRM5 antagonist 10.
Screening O=C(Nc1csc([N+](=O)[O-])c1)Nc1ccccc1Cl returned CHRM5 PAM -35, CHRM4 PAM -27, CHRM5 agonist 0, CHRM4 antagonist 29*, CHRM4 agonist 25 and CHRM5 antagonist 45*.
CC1CCCN(CCCNS(=O)(=O)c2ccc3c(c2)CCN3C(=O)C2CC2)C1 (stereo not drawn) was read as CHRM5 PAM -2, CHRM4 PAM 4, CHRM5 agonist -8, CHRM4 antagonist 4, CHRM4 agonist 1 and CHRM5 antagonist 12.
Screening CC(C)(C)c1ccc(C(=O)N2CCC2(C)C(=O)NCc2cccs2)cc1 (stereo not drawn) returned CHRM5 PAM 1, CHRM4 PAM -1, CHRM5 agonist 5, CHRM4 antagonist 5, CHRM4 agonist 6 and CHRM5 antagonist -5.
Screening COC(=O)NNC(=O)C12CC3CC(CC(C3)C1)C2 returned CHRM5 PAM 2, CHRM4 PAM 11, CHRM5 agonist -1, CHRM4 antagonist -3, CHRM4 agonist 2 and CHRM5 antagonist -7.
For Cc1nc(SCC(=O)N2CCC(Cc3ccccc3)CC2)[nH]c(=O)c1C the results were CHRM5 PAM -11, CHRM4 PAM -6, CHRM5 agonist -10, CHRM4 antagonist -5, CHRM4 agonist 0 and CHRM5 antagonist 7.
Screening Cc1onc(-c2ccccc2)c1C(=O)NNC(=S)NC(=O)c1ccc2c(c1)OCO2 returned CHRM5 PAM -10, CHRM4 PAM -10, CHRM5 agonist 21, CHRM4 antagonist 5, CHRM4 agonist 70* and CHRM5 antagonist 13.
COc1ccc(-c2ccc(C(=O)Nc3cccc(F)c3)c3occc23)c(C)c1 was read as CHRM5 PAM -6, CHRM4 PAM -3, CHRM5 agonist -2, CHRM4 antagonist 5, CHRM4 agonist 0 and CHRM5 antagonist 1.
